Results reported in ChEMBL document CHEMBL1122081, “2-(Aminomethyl)phenols, a new class of saluretic agents. 4. Effects of oxygen and/or nitrogen substitution” (J Med Chem, 1982).

How the values were obtained:
Details in all cases: in vivo
Rattus norvegicus [1] = assay: Saluretic property was estimated by the excretion of Na+ in rat administered orally; microequiv of Na+ at 16.5 mg/kg […]; assay type: ADME, organism-based; set-up: dose 16.5 mg/kg
Procedure, shortened: (§1)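 Rats dosed orally; urinary Na+ excretion (microequiv) scored per dose level. Each score is the geometric mean of three animals per cage, with three cages per dose.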

Rattus norvegicus [2] = assay: Saluretic property was estimated by the excretion of Na+ in rat administered orally; microequiv of Na+ at 5 mg/kg […]; assay type: ADME, organism-based; set-up: dose 5 mg/kg; procedure, shortened: as §1
Rattus norvegicus [3] = assay: Saluretic property (excretion of Na+ in rat after PO dosing); assay type: ADME, organism-based; procedure, shortened: as §1
Rattus norvegicus [4] = assay: Saluretic property was estimated by the excretion of Na+ in rat administered orally; microequiv of Na+ at 1 mg/kg […]; assay type: ADME, organism-based; set-up: dose 1 mg/kg; procedure, shortened: as §1
Canis familiaris [5] = assay: Saluretic property was estimated by the excretion of Na+ in dog administered intravenously; microequiv of Na+/min at 5 mg/kg iv stat, >900; assay type: ADME, organism-based, Canis lupus familiaris; set-up: dose 5 mg/kg, route intravenous
Procedure, shortened: (§2)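 Dogs of 15-20 kg were given a single stat intravenous dose of 5 mg/kg and Na+ excretion was measured in microequiv/min. The score is the average of two dogs, or three where designated.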

Rattus norvegicus [6] = species: Rattus norvegicus; assay: Saluretic property (excretion of Na+ in rat); assay type: ADME, organism-based; procedure, shortened: as §1
Canis familiaris [7] = assay: Saluretic property was estimated by the excretion of Na+ in dog administered intravenously; microequiv of Na+/min at 5 mg/kg iv stat, 100-249; assay type: ADME, organism-based, Canis lupus familiaris; set-up: dose 5 mg/kg, route intravenous; procedure, shortened: as §2
Canis familiaris [8] = assay: Saluretic property was estimated by the excretion of Na+ in dog administered intravenously; microequiv of Na+/min at 5 mg/kg iv stat, 0-99; assay type: ADME, organism-based, Canis lupus familiaris; set-up: dose 5 mg/kg, route intravenous; procedure, shortened: as §2
Rattus norvegicus [9] = assay: Saluretic property was estimated by the excretion of Na+ in rat administered orally; microequiv of Na+ at 50 mg/kg […]; assay type: ADME, organism-based; set-up: dose 50 mg/kg; procedure, shortened: as §1
Rattus norvegicus [10] = assay: Saluretic property was estimated by the excretion of Na+ in rat administered orally; microequiv of Na+ at 81 mg/kg […]; assay type: ADME, organism-based; set-up: dose 81 mg/kg; procedure, shortened: as §1
Canis familiaris [11] = assay: Saluretic property was estimated by the excretion of Na+ in dog administered intravenously; microequiv of Na+/min at 5 mg/kg iv stat, 400-599; assay type: ADME, organism-based, Canis lupus familiaris; set-up: dose 5 mg/kg, route intravenous; procedure, shortened: as §2
Canis familiaris [12] = assay: Saluretic property was estimated by the excretion of Na+ in dog administered intravenously; microequiv of Na+/min at 5 mg/kg iv stat, 250-399; assay type: ADME, organism-based, Canis lupus familiaris; set-up: dose 5 mg/kg, route intravenous; procedure, shortened: as §2
Canis familiaris [13] = assay: Saluretic property was estimated by the excretion of Na+ in dog administered intravenously; microequiv of Na+/min at 5 mg/kg iv stat, 600-799; assay type: ADME, organism-based, Canis lupus familiaris; set-up: dose 5 mg/kg, route intravenous; procedure, shortened: as §2
Canis familiaris [14] = assay: Saluretic property was estimated by the excretion of Na+ in dog administered intravenously; microequiv of Na+/min at 5 mg/kg iv stat, 800-899; assay type: ADME, organism-based, Canis lupus familiaris; set-up: dose 5 mg/kg, route intravenous; procedure, shortened: as §2
Canis familiaris [15] = assay: Saluretic property was estimated by the excretion of Na+ in dog administered intravenously; microequiv of Na+/min at 5 mg/kg iv stat, […]; assay type: ADME, organism-based, Canis lupus familiaris; set-up: dose 5 mg/kg, route intravenous; procedure, shortened: as §2

Row | SMILES | Saluretic potency (Rattus norvegicus [1]) [u equiv] | Saluretic potency (Rattus norvegicus [3]) | Saluretic potency (Rattus norvegicus [6]) [u equiv] | Saluretic potency (Canis familiaris [8]) [u equiv min-1] | further results
1 | CC(C)(C)c1cc(Cl)c(O)c(CN)c1.Cl | 4.2 | 3.9 u equiv | – | – | Saluretic potency (Rattus norvegicus [2]): 3.6 u equiv; Saluretic potency (Rattus norvegicus [4]): 2.1 u equiv; Saluretic potency (Canis familiaris [5]): > 900 u equiv min-1
2 | CC(C)(C)c1cc(I)c(O)c(Cn2cnnn2)c1 | – | < 0.2 u equiv | < 0.3 | – | Saluretic potency (Canis familiaris [7]): 100 u equiv min-1
3 | CC(C)(C)c1cc(Cl)c(O)c(CNS(N)(=O)=O)c1 | – | < 0.2 u equiv | < 0.3 | 0 | –
4 | Oc1c(Cl)cc(Cl)c(Cl)c1CN1CCOCC1 | – | < 0.2 u equiv | < 0.3 | – | Saluretic potency (Canis familiaris [7]): 100 u equiv min-1
5 | CCOC(=O)COc1c(I)cc(C(C)(C)C)cc1CN.Cl | – | – | – | – | Saluretic potency (Rattus norvegicus [9]): < 0.2 u equiv; Saluretic potency (Canis familiaris [7]): 100 u equiv min-1; Saluretic potency (Rattus norvegicus [10]): < 0.3 u equiv
6 | CC(C)(C)c1cc(I)c(OS(=O)(=O)O)c(CN)c1 | 1.4 | 2.4 u equiv | 2.9 | – | Saluretic potency (Rattus norvegicus [2]): 0.5 u equiv
7 | CN(C)Cc1cc(C(C)(C)C)cc(I)c1O | 2.7 | 3.3 u equiv | – | 0 | Saluretic potency (Rattus norvegicus [2]): 1.4 u equiv
8 | CC(C)(C)c1cc(I)c(OCC(N)=O)c(CN)c1.Cl | – | < 0.2 u equiv | < 0.3 | – | Saluretic potency (Canis familiaris [7]): 100 u equiv min-1
9 | CC(C)(C)c1cc(I)c(O)c(CN)c1.Cl | 4.2 | 3.9 u equiv | – | – | Saluretic potency (Rattus norvegicus [2]): 3.6 u equiv; Saluretic potency (Rattus norvegicus [4]): 2.1 u equiv; Saluretic potency (Canis familiaris [5]): > 900 u equiv min-1
10 | CCNS(=O)(=O)Oc1c(I)cc(C(C)(C)C)cc1CN.Cl | 1.4 | 2.4 u equiv | 2.9 | – | Saluretic potency (Canis familiaris [11]): 400 u equiv min-1; Saluretic potency (Rattus norvegicus [2]): 0.5 u equiv
11 | COc1c(I)cc(C(C)(C)C)cc1C[N+](C)(C)C.[I-] | – | – | – | 0 | –
12 | CC(C)(C)c1cc(I)c(O)c(CN=C(N)N)c1 | – | < 0.2 u equiv | < 0.3 | – | –
13 | CC(C)(C)c1cc(I)c(O)c(CNCCN)c1.Cl | 0.5 | 1.2 u equiv | 1.5 | 0 | Saluretic potency (Rattus norvegicus [2]): 0.3 u equiv
14 | CC(C)(C)c1cc(I)c2c(c1)CNC(=O)O2 | 0.4 | 0.7 u equiv | 0.9 | – | –
15 | CC(C)(C)c1cc(I)c(O)c(CNC2=NCCC2)c1.Cl | – | < 0.2 u equiv | < 0.3 | – | –
16 | O=CNCc1c(O)c(Cl)cc(Cl)c1Cl | – | < 0.2 u equiv | < 0.3 | 0 | –
17 | CN(Cc1c(O)c(Cl)cc(Cl)c1Cl)CC1CCCO1 (centres undefined) | – | < 0.2 u equiv | < 0.3 | – | Saluretic potency (Canis familiaris [12]): 250 u equiv min-1
18 | CC(C)(C)c1cc(I)c(O)c(CNC(N)=O)c1 | – | < 0.2 u equiv | < 0.3 | 0 | –
19 | CC(C)(C)c1cc(I)c(O)c(CNC2CCCCC2)c1.Cl | – | < 0.2 u equiv | < 0.3 | – | –
20 | CC(C)(C)c1cc(Cl)c2c(c1)CNC(=O)CO2 | – | < 0.2 u equiv | < 0.3 | – | –
21 | CC(C)(C)c1cc(I)c(OS(C)(=O)=O)c(CN)c1.Cl | – | < 0.2 u equiv | < 0.3 | – | –
22 | CN(C)S(=O)(=O)Oc1c(I)cc(C(C)(C)C)cc1CN.Cl | 0.6 | 1.8 u equiv | 2.4 | – | Saluretic potency (Rattus norvegicus [2]): 0.4 u equiv
23 | CC(C)(C)c1cc(I)c(O)c(C[N+](C)(C)C)c1.[I-] | – | 0.2 u equiv | < 0.3 | 0 | –
24 | CCCCNCc1cc(C(C)(C)C)cc(I)c1O.Cl | 2.7 | 3.3 u equiv | – | – | Saluretic potency (Canis familiaris [13]): 600 u equiv min-1; Saluretic potency (Rattus norvegicus [2]): 1.4 u equiv

Row | SMILES | Saluretic potency (Rattus norvegicus [1]) [u equiv] | Saluretic potency (Rattus norvegicus [3]) | Saluretic potency (Rattus norvegicus [6]) [u equiv] | Saluretic potency (Canis familiaris [8]) [u equiv min-1] | further results
25 | O=C(NCc1c(O)c(Cl)cc(Cl)c1Cl)C(Cl)(Cl)Cl | – | < 0.2 u equiv | < 0.3 | – | Saluretic potency (Canis familiaris [12]): 400 u equiv min-1
26 | CC(C)(C)c1cc(Cl)c2c(c1)CNCCO2.Cl | – | < 0.2 u equiv | < 0.3 | 0 | –
27 | CCN(CC)C(=O)COc1c(I)cc(C(C)(C)C)cc1CN.Cl | – | < 0.2 u equiv | < 0.3 | 0 | –
28 | CC(C)(C)c1cc(I)c2c(c1)CNS(=O)(=O)O2 | – | < 0.2 u equiv | < 0.3 | – | –
29 | CC(C)(C)c1cc(I)c(O)c(CNS(=O)(=O)O)c1 | 0.5 | 1.2 u equiv | 1.5 | – | Saluretic potency (Rattus norvegicus [2]): 0.3 u equiv
30 | CC(C)(C)c1cc(I)c(O)c(CNC2=NCCO2)c1 | – | < 0.2 u equiv | < 0.3 | – | –
31 | CC(C)(C)c1cc(I)c(O)c(CNC2=NCCS2)c1 | – | < 0.2 u equiv | < 0.3 | – | –
32 | O=C(NCc1c(O)c(Cl)cc(Cl)c1Cl)C(F)(F)F | 0.6 | 1.8 u equiv | 2.4 | – | Saluretic potency (Rattus norvegicus [2]): 0.4 u equiv
33 | CC(C)(C)OC(=O)NCc1cc(C(C)(C)C)cc(I)c1O | – | < 0.2 u equiv | < 0.3 | – | –
34 | CC(C)(C)c1cc(I)c(O)c(CNC2=NCCN2)c1 | – | < 0.2 u equiv | < 0.3 | 0 | –
35 | CC(C)(C)c1cc(I)c(OS(=O)(=O)c2ccccc2)c(CN)c1.Cl | 0.6 | 1.8 u equiv | 2.4 | – | Saluretic potency (Rattus norvegicus [2]): 0.4 u equiv
36 | NCC(=O)NCc1c(O)c(Cl)cc(Cl)c1Cl | – | < 0.2 u equiv min-1 | < 0.3 | – | Saluretic potency (Canis familiaris [7]): 100 u equiv min-1
37 | O=C(CCl)NCc1c(O)c(Cl)cc(Cl)c1Cl | 0.5 | 1.2 u equiv | 1.5 | 0 | Saluretic potency (Rattus norvegicus [2]): 0.3 u equiv
38 | COc1c(I)cc(C(C)(C)C)cc1CN.Cl | – | < 0.2 u equiv | < 0.3 | 0 | –
39 | COc1c(Cl)cc(Cl)c(Cl)c1CN.Cl | – | < 0.2 u equiv | < 0.3 | 0 | –
40 | CC(C)(C)c1cc(Cl)c(O)c(/C=N/N=C(N)N)c1 | – | < 0.2 u equiv | < 0.3 | – | Saluretic potency (Canis familiaris [7]): 100 u equiv min-1
41 | Oc1c(Cl)cc(Cl)c(Cl)c1CN1CCCCC1 | – | < 0.2 u equiv | < 0.3 | 0 | –
42 | CC(C)(C)c1cc(Cl)c(O)c(C[n+]2ccccc2)c1.[Cl-] | – | < 0.2 u equiv | < 0.3 | 0 | –
43 | Cl.NCc1c(O)c(Cl)cc(Cl)c1Cl | 1.4 | 2.4 u equiv | 2.9 | – | Saluretic potency (Rattus norvegicus [2]): 0.5 u equiv; Saluretic potency (Canis familiaris [14]): 800 u equiv min-1
44 | CN1CCN(Cc2cc(C(C)(C)C)cc(Cl)c2O)CC1.Cl | – | < 0.2 u equiv | < 0.3 | 0 | –
45 | CNCc1cc(C(C)(C)C)cc(I)c1O | 3.3 | 3.6 u equiv | – | – | Saluretic potency (Rattus norvegicus [2]): 2.6 u equiv; Saluretic potency (Rattus norvegicus [4]): 0.7 u equiv; Saluretic potency (Canis familiaris [15]): 250 u equiv min-1
46 | CC(C)(C)c1cc(Cl)c(O)c(C[n+]2ccc(N)cc2)c1.[Cl-] | – | – | – | 0 | –
47 | CC(C)(C)c1cc(Cl)c(O)c(/C=N/N=C(/N)S)c1 | – | < 0.2 u equiv | < 0.3 | – | Saluretic potency (Canis familiaris [7]): 100 u equiv min-1
